From paper PMC5812400 (ESMO Open, 2018)

Tests used:
[1] = system: adult patients with advanced non-haematological malignancies; assay: DLT and MTD/RP2D determination, phase I dose escalation of milled TAK-228; format: in vivo, human; conditions: for Maximum tolerated dose (MTD) / Recommended phase II dose (RP2D): milled
How it was run: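 Open-label dose escalation at four US sites with milled oral capsules, fasted, in 28-day cycles. Arms: QD days 1–28 (start 4 mg); QD days 2–4, 9–11, 16–18, 23–25 (start 6 mg) with IV taxane 80 mg/m2 on days 1, 8 and 15, ~24 h before dosing; QW days 1, 8, 15, 22 (start 20 mg). DLT: drug-related AE preventing further escalation. MTD: dose giving ≤1 DLT in cycle 1. DLT-evaluable: ≥75% of planned cycle 1 doses, or stopped earlier for a drug-related AE.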

[2] = system: patients with haematological malignancies or advanced solid tumours; conditions: unmilled TAK-228, haematological malignancies; ref 7 11; cited from earlier work

Compound: CC(C)n1nc(-c2ccc3oc(N)nc3c2)c2c(N)ncnc21 [TAK-228, Sapanisertib]
- Patients with DLT ([1]; QD 3 mg, 10 patients, grade 3 thrombocytopaenia): one patient experienced a DLT
- DLT-evaluable patients with at least one DLT ([1]; QD 4 mg): 3/6
- Patients with DLT ([1]; QW 20 mg): none of the six patients
- Patients with DLT ([1]; QW 30 mg, cohort expanded to 12 patients, grade 3 adverse drug reaction): 1 patient
- Patients with DLT ([1]; QW 30 mg, initial six DLT-evaluable patients): none experiencing DLTs
- Maximum tolerated dose (MTD) ([1]; QD 3 days/week in combination with paclitaxel 80 mg/m^2): 6 mg
- Recommended phase II dose (RP2D) ([1]; in combination with paclitaxel 80 mg/m^2): 4 mg
- Maximum tolerated dose (MTD) ([1]; single-agent QD): 3 mg
- Recommended phase II dose (RP2D) ([1]; single-agent QD): 3 mg
- Maximum tolerated dose (MTD) ([1]; single-agent QW): 30 mg
- Recommended phase II dose (RP2D) ([1]; single-agent QW): 30 mg
- Incidence of grade ≥3 drug-related AEs [2]: 31%
